In ChEMBL document CHEMBL2021789, “Molecular docking and enzymatic evaluation to identify selective inhibitors of aspartate semialdehyde dehydrogenase” (Bioorg Med Chem, 2012):

Key:
[1] = Competitive inhibition of Streptococcus pneumoniae ASADH using aspartyl semialdehyde as substrate using Dixon plot analysis
In short: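 Recombinant S. pneumoniae enzyme, reverse reaction read as NADPH rise at 340 nm, room temperature. Buffer: 120 mM CHES pH 8.6, 200 mM KCl, 20% DMSO for DMSO-soluble inhibitors. Substrates: 1 mM ASA, 1.5 mM NADP, 20 mM phosphate. Enzyme added last; inhibitor serially diluted. Initial velocities fitted to Dixon equation assuming competition with ASA.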

[2] = Competitive inhibition of Vibrio cholerae ASADH using aspartyl semialdehyde as substrate by Dixon plot analysis
In short: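 Recombinant V. cholerae ASADH, reverse reaction, room temperature, in 120 mM CHES pH 8.6, 200 mM KCl and 20% DMSO. Final levels: ASA 1 mM, NADP 1.5 mM, phosphate 20 mM. Enzyme added to start; inhibitor serially diluted across wells. NADPH rise read at 340 nm; initial velocities fitted to Dixon equation assuming ASA-competitive inhibition to give Ki.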

[3] = Competitive inhibition of Vibrio cholerae ASADH using different concentration of aspartyl semialdehyde as substrate by spectrophotometry
In short: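 Recombinant V. cholerae ASADH, reverse reaction at room temperature in 120 mM CHES pH 8.6, 200 mM KCl, 20% DMSO, with NADP and phosphate. ASA varied at several fixed inhibitor concentrations. NADPH formation read at 340 nm; initial-rate data fitted to standard inhibition-type models.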

Compound | Ki [1] [µM] | Ki [2] [µM] | Ki [3] [µM]
COC(=O)c1cc(C(=O)Nc2ccc([N+](=O)[O-])cc2)cc(C(=O)OC)c1 | > 20000 |  | 
COC(=O)c1ccc(C(=O)OC)nc1 | > 20000 |  | 
O=c1[nH]c2ccc([N+](=O)[O-])cc2[nH]1 | 400 | 1100 | 
COC(=O)c1ccc([N+](=O)[O-])cn1 | > 20000 |  | 
O=C1NC(=O)c2cc([N+](=O)[O-])c(Cl)cc21 | 150 | 180 | 197
O=C(O)c1cc(C(=O)O)cc(C(=O)Nc2ccc([N+](=O)[O-])cc2)c1 | 110 | 180 | 
CCn1c(=O)n(CC)c2cc([N+](=O)[O-])ccc21 | > 4000 |  | 
Cn1c(=O)n(C)c2cc([N+](=O)[O-])ccc21 | 86 | > 130 | 24
O=C1NC(=O)c2cc([N+](=O)[O-])ccc21 | 3300 | 2600 | 
CN1C(=O)c2ccc([N+](=O)[O-])cc2C1=O | 890 | 1100 | 
O=C(O)c1ccc(C(=O)O)nc1 [PYRIDINE-2,5-DICARBOXYLIC ACID] | 690 | 1200 | 
CCN1C(=O)c2ccc([N+](=O)[O-])cc2C1=O | > 4000 |  | 
O=C(O)c1ccc([N+](=O)[O-])cn1 | 1200 | 2100 | 
